Measured values gathered from unrelated publications.
Each line is one published result; the experiments were not run side by side.
CDK2: Cyclin-dependent kinase 2 (CDK2, Homo sapiens, UniProt P24941)

SMILES	target	assay	system	setting	measurement	value
Cc1cc(S(=O)(=O)NCCO[C@H]2CC[C@H](CN3CCC(c4ccc5c(c4)n(C)c(=O)n5C4CCC(=O)NC4=O)CC3)CC2)ccc1Nc1ncc(C(F)(F)F)c([C@H]2CC[C@@](C)(O)CC2)n1 (stereo partly drawn)	CDK2	protein level, degrader, western blot	MKN-1		Dmax	90%
CCN1/C(=C/C(C)=O)Sc2ccc(F)cc21	Alpha-1A adrenergic receptor (Adra1a, Rattus norvegicus, UniProt P43140)	ligand displacement, radioligand		10 µM	inhibition	1.54%
Cc1cc(=O)oc2cc(NC(=O)[C@H](CCCN=C(N)N)NC(=O)[C@H](CCCN=C(N)N)NC(=O)OCc3ccccc3)ccc12	Cathepsin B (CTSB, Homo sapiens, UniProt P07858)	enzyme activity, substrate, fluorescence		pH 5	Km	858 µM
Cc1cc(S(=O)(=O)NC2CCC(CC3CCN(c4ccc(C5CCC(=O)NC5=O)cc4)CC3)CC2)ccc1Nc1ncc(C(F)(F)F)c(N2CCC[C@](C)(O)C2)n1 (stereo partly drawn)	CDK2	protein level, degrader, western blot	MKN-1		Dmax	80%
NC/C(=C\F)COc1cccc(Cn2c(=S)[nH]c(=O)c3[nH]cnc32)c1	Voltage-dependent N-type calcium channel subunit alpha-1B (Cacna1b, Rattus norvegicus, UniProt Q02294)	ligand displacement, radioligand		10 µM	inhibition	< 50%
C#Cc1cc(-c2cc(Nc3nc(N[C@@H](C)c4ccc(F)cn4)ncc3Cl)n[nH]2)ccc1C=O	Tyrosine-protein kinase Fyn (FYN, Homo sapiens, UniProt P06241)	enzyme activity, inhibitor		0.2 µM	inhibition	66.5%
Cc1cc(O)c(-c2ccc([C@@H](C)CN(C)C)cc2)c2c1[nH]c(=O)c1sccc12	MAP kinase-activated protein kinase 3 (MAPKAPK3, Homo sapiens, UniProt Q16644)	enzyme activity, inhibitor		0.1 µM	inhibition	-21.1%
C[C@]1(O)CCCN(c2nc(Nc3ccc(S(=O)(=O)N[C@H]4CC[C@H](CN5CCN(c6ccc(C7CCC(=O)NC7=O)cc6F)CC5)CC4)cc3F)ncc2C(F)(F)F)C1 (stereo partly drawn)	CDK2	protein level, degrader, western blot	TOV21G		Dmax	95%
CCCCC(=O)Nc1ccc(-c2ccc3ncn(CCC)c(=O)c3c2)cn1	Serine/threonine-protein kinase D3 (PRKD3, Homo sapiens, UniProt O94806)	binding, competition with immobilised ligand		0.5 µM	remaining binding	92%
COc1cc(Br)cc(C2NC(=O)NC(C)=C2C(=O)OCc2ccccc2)c1O (stereo not drawn)	Voltage-dependent L-type calcium channel subunit alpha-1C (Cacna1c, Rattus norvegicus, UniProt P22002)	ion current, inhibitor, patch clamp	HEK293	10 µM	inhibition	> 60%
Cc1cc(S(=O)(=O)NC2CC(N3CCN(CC4CCN(c5cccc6c5n(C)c(=O)n6C5CCC(=O)NC5=O)CC4)C4(CC4)C3)C2)ccc1Nc1ncc(C(F)(F)F)c(N2CCC[C@](C)(O)C2)n1 (stereo partly drawn)	CDK2	protein level, degrader, western blot	MKN-1		Dmax	92%
C1=C/COCc2cc(ccc2OCCN2CCCC2)Nc2nccc(n2)-c2cccc(c2)COC/1	Cyclin-dependent kinase 2 homolog (CRK2, Plasmodium falciparum, UniProt P61075)	cell-free assay		0.1 µM	remaining signal	85%
